This is one part of a sample in which hits are shown more often than they occur.
HSF-1 act: increases HSF-1 driven luciferase reporter signal | NIH3T3-HGL HSF-1 luciferase reporter, MG132, 8 h; 100% = twice DMSO control signal | activation, % at 9 µM | 300,000 tested, 1.7% active | AID 504408;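 active = mean replicate activation of at least 50% with a set share of replicates each reaching 50%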;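 also: 0% = median of the neutral control wells and 100% = twice that signal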
Hsp70 act: transcriptional activators of Hsp70; activation, % at 10 µM; HeLa Hsp70 promoter luciferase reporter, luminescence; scaled: vehicle 0, proteasome-inhibitor control 100%; AID 1203; 200,000 tested, 0.04% active;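 active = activation above the mean across all tested compounds plus 3 SD, cutoff set per campaign, cut at about 5.5% in these data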;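 also: 100% = MG132 at 30 µM as the positive control and 0% = DMSO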
T cruzi repl: T. cruzi replication inhibition; inhibition, % (no concentration beside the values); T. cruzi beta-gal in NIH3T3, luminescence, 90 h; 300,000 tested, 1.4% active;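 active = mean inhibition across valid replicates above about 55%, limit read from the data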;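 also: signal also drops with host cell toxicity which is not excluded here; 0% = plate median of DMSO wells and 100% = zero luminescence signal; higher percent means less beta-gal luminescence so fewer parasites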
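assay system = mouse NIH/3T3 fibroblasts infected with β-gal-expressing T. cruzi Tulahuen C4 | input = 5,000 NIH/3T3 host cells per well | buffer or medium = DMEM plus 2% FBS | timing = 3 h host attachment, then at least 90 h co-culture | measured by = GalScreen luminescence, 60 min | evaluation = luminescence reflecting intracellular parasite burden, expressed as percent inhibition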
L major viab: reduces viability of Leishmania major promastigotes; resazurin fluorescence viability; 200,000 tested, 9% active; inhibition, % at 10 µM; in the data active = inhibition above about 50%;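 also: promastigotes grown with compound for 44 hours at 28 °C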
HSF1 inhib: HSF1 inhibition; NIH3T3-HGL HSE-luciferase, MG132-induced, luminescence 8 h; stronger effect = lower value; activity change, negative = inhibition, % at 7.5 µM (by protocol); 300,000 tested, 0.77% active; AID 2098;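 active = more than half of replicate wells show activity change below -50%, luminescence cut by over half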;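 also: luciferase reports HSF-1 transcriptional activity via heat shock element; 0% = median of DMSO wells and -100% = zero luminescence signal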
An asterisk follows results filed as active; . = not tested or not shown.

SMILES	HSF-1 act	Hsp70 act	T cruzi repl	L major viab	HSF1 inhib
O=C(O)c1cccnc1SCC(=O)N1CCCc2ccccc21	4	.	-6	.	-3
COc1cccc(CN2CCC(N(CCc3ccccc3)Cc3ccccc3)CC2)c1OC	-1	0	25	99*	-7
O=C(CN1CCCC1)Nc1ccc(-c2nc3cc(NC(=O)CN4CCCC4)ccc3o2)cc1	34	0	51	101*	13
CCOc1cc(NC(=O)CC(C)C)c(OCC)cc1NC(=O)CCn1nnc2ccccc21	57*	0	-12	0	12
COc1ccccc1NS(=O)(=O)c1cccc(C(=O)N/N=C/c2c(C)nn(-c3ccccc3)c2N2CCCC2)c1	-3	0	15	96*	-9
COC(=O)[C@@]1(Cc2ccc(OC)cc2)[C@H]2c3cc(C(=O)N(C)C)n(CCc4ccc(OC)c(Br)c4)c3C[C@H]2CN1C(=O)c1ccccc1	5	0	-3	62*	-1
COc1ccccc1OCCCOc1c(C)cc(C)cc1Br	12	0	13	37	5
Cc1ccc2nc(SCC(=O)Nc3cc(C(F)(F)F)ccc3N3CCOCC3)[nH]c2c1	-1	0	33	53*	1
CCN1C(=O)C(CC(=O)Nc2ccc(OC)cc2)N(Cc2ccc(OC)c(OC)c2)C1=S (stereo not given)	6	.	-13	.	-5
CC(C)CC(NC(=O)c1ccc(Cl)cc1)C(=O)O (stereo not given)	-5	0	-20	84*	1
Cc1cccc(Nc2cc(=O)n(C)c(=O)[nH]2)c1	4	.	-15	.	1
COc1cc(C(=O)NCc2nnc(SCC(=O)N3CCOCC3)o2)cc(OC)c1OC	26	0	-1	-7	-4
CCCCn1c(SCC(=O)Nc2ccc3c(c2)CCC3)nc2ccccc2c1=O	11	0	14	69*	4
Cn1c(C(=O)Nc2ccc3c(c2)OCCO3)cc2sccc21	1	0	11	10	0
Cc1cc(C)n(CC(=O)N2CCCC(C(=O)c3cccc(OC(C)C)c3)C2)n1 (stereo not given)	-2	0	11	-3	2
COc1cccc(/C=N/NC(=O)c2ccc(N3CCCC3=O)cc2)c1	11	.	-32	.	0
Cc1ccc2oc(-c3cccc(N)c3)nc2c1	70*	0	12	5	29
CC(C)Oc1ccc(C2CC(=O)N(c3cccc(/C=C/C(=O)O)c3)C2=O)cc1 (stereo not given)	11	.	-9	.	2
CC(NC(=O)CSc1nc2ccccc2n1C)c1ccccc1 (stereo not given)	1	.	4	.	6
COc1ccc(OC)c(NC(=O)C2CCCN(S(=O)(=O)c3c(C)noc3C)C2)c1 (stereo not given)	-11	0	5	3	3
O=C(CSCc1ccc(Br)cc1)Nc1ccc(S(=O)(=O)N2CCOCC2)cc1	3	0	10	100*	-1
CCCNCc1cc(OC)c(OCC(=O)NCCc2ccccc2)cc1Br	11	0	10	55*	-2
CN1CCN(CC(O)c2ccccc2)CC1 (stereo not given)	-16	0	55*	-2	-2
COC(=O)Cn1c(C(O)c2ccccc2)nc2ccccc21 (stereo not given)	2	.	0	.	2
CC(C)CCNc1nnnc2c1sc1nc(N3CCOCC3)c3c(c12)CC(C)(C)SC3	-5	0	1	57*	-6
SMILES	HSF-1 act	Hsp70 act	T cruzi repl	L major viab	HSF1 inhib
O=C(CSCc1cnn(-c2ccccc2)c1-n1cccc1)N1CCN(Cc2ccccc2)CC1	23	0	45	97*	-1
CC(CN1CCCCC1)OC(=O)C(C)(c1ccccc1)c1ccccc1 (stereo not given)	6	0	3	100*	1
COc1cc(C(=O)ON=C2C(C)=CC(=O)C=C2C)cc(OC)c1OC	25	0	-23	74*	21
COc1ccc(C(=O)Nc2c(C)csc2C(=O)O)cc1	-14	0	-15	-10	-8
COc1ccccc1NC(=O)CN1CCN(CC(=O)Nc2ccc(Cl)c(C(F)(F)F)c2)CC1	.	0	.	33	.
O=C(Nc1ccc(Oc2nnc(-c3ccccc3)c3ccccc23)cc1)c1ccccc1	45	0	31	77*	21
C=CCOc1c(Cl)cc(CNCCCN2CCOCC2)cc1OC	20	.	56*	.	-1
Clc1ccc2c(NCc3ccccn3)ccnc2c1	4	.	-8	.	-5
CCCC(=O)NCCc1cc(OC)c(OC)cc1Br	10	0	-3	-5	-6
CCN(CCNC(=O)c1ccc(CSc2nc3ccncc3[nH]2)cc1)c1ccccc1	-5	0	11	19	-6
Cc1sc2nc(-c3ccccc3)[nH]c(=O)c2c1-c1ccccc1	0	0	-24	-1	-1
CCn1cc(SCC(=O)N2CCOCC2)c2ccccc21	15	0	-22	-2	10
COc1cc(CC(C#N)(CO)c2nc3ccccc3[nH]2)ccc1OC(F)F (stereo not given)	1	0	0	82*	-5
COC(=O)c1ccc(NC(=O)C(=O)c2c[nH]c3ccccc23)cc1	31	.	-4	.	21
COc1ccc(CN(C(=O)c2cc3ccccc3oc2=O)C2CCS(=O)(=O)C2)cc1OC (stereo not given)	56*	.	-15	.	23
CCCOc1ccc(C(=O)NCC2OCCc3ccccc32)cc1OC (stereo not given)	10	0	24	0	-4
O=C1C2CCCN2C(=S)N1c1ccc(Cl)cc1 (stereo not given)	-3	.	-6	.	-1
COc1ccccc1N1CCN(C(=O)c2cc3c(s2)CCCCC3)CC1	2	.	17	.	-1
Clc1ccc(-c2ccc(CN3CCCCC3)o2)cc1	2	.	31	.	5
CN1C(=O)C(CC(=O)Nc2ccc(Cl)cc2)N(Cc2ccco2)C1=S (stereo not given)	53*	-1	-17	7	36
CC(C)(C)C1CCC(=O)N(CCC#N)CC1 (stereo not given)	-3	.	-22	.	9
CC(=NCCc1c(C)[nH]c2ccc(C)cc12)C1=C(O)CC(c2ccccc2)CC1=O (stereo not given)	-10	0	6	98*	-9
O=C(Nc1cccc(S(=O)(=O)N2CCOCC2)c1)c1cnccn1	-16	0	-12	24	-7
N#Cc1cccc(NC(=O)CC2CCCC2)c1	8	.	6	.	1
COc1ccc(/C=C/C(=O)Nc2ccccc2C(=O)O)cc1OC	-59	0	4	-6	-56*
SMILES	HSF-1 act	Hsp70 act	T cruzi repl	L major viab	HSF1 inhib
O=[N+]([O-])c1cc([N+](=O)[O-])c(Oc2c(F)ccc(F)c2F)cc1NN1CCCCC1	17	.	-9	.	0
Cc1cc(C)cc(C(=O)NCC(=O)OCC(=O)Nc2cccnc2Cl)c1	-4	0	-11	-5	-7
COc1ccccc1N1CCN(/N=C/c2cccc(Cl)c2)CC1	60*	.	0	.	16
O=C1C(NS(=O)(=O)c2cccs2)=C(N2CCN(Cc3ccccc3)CC2)C(=O)c2ccccc21	25	.	-3	.	7
C[C@H](N)C(=O)N1CCC(C(=O)N[C@@H](Cc2ccccc2)C(=O)Nc2ccc(F)cc2)CC1	16	.	2	.	2
CC(=O)OCC(=O)NCC(=O)c1c[nH]c2ccccc12	-70	0	-15	-4	-61*

Compound activity as filed in PubChem BioAssay.
